{
  "source": "ChEMBL document CHEMBL3351225",
  "about": "“Design, synthesis, and structure-activity and structure-pharmacokinetic relationship studies of novel [6,6,5] tricyclic fused oxazolidinones leading to the discovery of a potent, selective, and orally bioavailable FXa inhibitor” (J Med Chem, 2014)",
  "key": {"Rattus norvegicus [1]": {"system": "Rattus norvegicus", "assay": "Antithrombotic activity in rat model of arteriovenous shunt-induced thrombosis assessed as reduction in thrombus formation dosed orally 60 mins before shunt opening", "conditions": "po"}, "Rattus norvegicus [2]": {"system": "Rattus norvegicus", "assay": "Induction of tail bleeding in rat assessed as prolongation of bleeding time dosed orally 60 mins before surgery", "format": "organism-based", "conditions": "in vivo, po, 1 h", "in_short": "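Anesthetized rats were dosed orally with compound suspended in 0.5% CMC-Na, or vehicle, 60 min before the tail was transected 4 mm from the tip. The tail was immersed vertically in saline at 37 °C. Bleeding time was taken as the point when flow ceased for >30 s, with a 30 min maximum.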"}, "Salmonella typhimurium": {"system": "Salmonella typhimurium", "assay": "Genotoxicity in Salmonella typhimurium by Ames test", "format": "toxicity, organism-based", "conditions": "salmonella enterica subsp. enterica serovar typhimurium"}, "Plasma": {"system": "Plasma", "assay": "Anticoagulant activity in citrated rabbit plasma assessed as drug concentration required to double plasma clotting time preincubated for 10 mins at 37 degC by coagulometry", "format": "functional, Oryctolagus cuniculus", "in_short": "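Test compound or DMSO added to citrated rabbit plasma (3.8% sodium citrate, 10:90 v/v) and preincubated 10 min at 37 °C. PT and aPTT clotting times measured on a coagulometer with commercial kits. Activity expressed as the concentration needed to double plasma clotting time (CT2, μM).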"}, "[3]": {"assay": "AUC (0 to infinity) in Beagle dog at 0.5 mg/kg, iv", "format": "ADME, organism-based, Canis lupus familiaris", "set-up": "time infinity, dose 0.5 mg/kg, route intravenous", "conditions": "plasma", "in_short": "(§1)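 Male dogs, three per group. Dosed orally at 1 mg/kg or by intravenous infusion at 0.5 mg/kg. Vehicle was 5% DMSO + 5% Tween-80 in 90% saline, or 10% DMSO + 10% Tween-80 + 80% PEG400 for the reference drug. Foreleg blood samples were quantified by LC-MS. Parameters came from noncompartmental analysis of mean plasma concentrations.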"}, "Coagulation factor VII": {"target": "T1, Coagulation factor VII (Homo sapiens, UniProt P08709)", "T1 sequence (P08709 whole entry)": "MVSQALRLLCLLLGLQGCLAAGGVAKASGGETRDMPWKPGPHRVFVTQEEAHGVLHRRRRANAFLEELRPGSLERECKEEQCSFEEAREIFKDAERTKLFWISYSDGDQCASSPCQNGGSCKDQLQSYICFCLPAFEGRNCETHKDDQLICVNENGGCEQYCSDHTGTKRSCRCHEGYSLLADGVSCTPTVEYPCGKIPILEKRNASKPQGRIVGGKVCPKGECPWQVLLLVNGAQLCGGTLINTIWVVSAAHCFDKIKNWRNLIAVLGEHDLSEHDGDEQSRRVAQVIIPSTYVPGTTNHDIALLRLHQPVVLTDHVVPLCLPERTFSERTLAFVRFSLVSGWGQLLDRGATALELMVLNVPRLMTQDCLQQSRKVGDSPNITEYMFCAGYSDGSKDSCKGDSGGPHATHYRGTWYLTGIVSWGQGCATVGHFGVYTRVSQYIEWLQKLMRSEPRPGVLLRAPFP", "assay": "Inhibition of human factor 7a using S-2366 chromogenic substrate", "in_short": "(§2)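 Human enzyme and inhibitor were premixed and preincubated, then the chromogenic substrate was added. Substrate levels: 300 μM S-2765 (FXa, trypsin); 200 μM S-2366 (FIIa); 2 mM S-2366 (FVIIa, FXIa). pNA release was monitored continuously at 405 nm for 20 min at 37 °C. IC50 was obtained by nonlinear regression.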"}, "[4]": {"assay": "Volume of distribution at steady state in Beagle dog at 0.5 mg/kg, iv", "format": "ADME, organism-based, Canis lupus familiaris", "set-up": "dose 0.5 mg/kg, route intravenous", "conditions": "in vivo, read-out: Vdss", "in_short": "as §1"}, "[5]": {"assay": "Oral bioavailability in Beagle dog at 1 mg/kg", "format": "ADME, organism-based, Canis lupus familiaris", "conditions": "in vivo", "in_short": "as §1"}, "Rattus norvegicus [6]": {"system": "Rattus norvegicus", "assay": "Toxicity in rat assessed as induction of food intake changes at 50 mg/kg, po dosed once daily for 2 weeks", "format": "organism-based", "set-up": "dose 50 mg/kg, route oral", "conditions": "in vivo, 336 h", "in_short": "(§3)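 Subacute toxicity in rats: oral dosing once daily for 2 weeks at 50 mg/kg (medium) or 100 mg/kg (high). Behavior, body weight, food intake, organ coefficients and survival rate were monitored.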"}, "Cytochrome P450 3A4": {"target": "Cytochrome P450 3A4 (Homo sapiens, UniProt P08684)", "sequence (P08684 whole entry)": "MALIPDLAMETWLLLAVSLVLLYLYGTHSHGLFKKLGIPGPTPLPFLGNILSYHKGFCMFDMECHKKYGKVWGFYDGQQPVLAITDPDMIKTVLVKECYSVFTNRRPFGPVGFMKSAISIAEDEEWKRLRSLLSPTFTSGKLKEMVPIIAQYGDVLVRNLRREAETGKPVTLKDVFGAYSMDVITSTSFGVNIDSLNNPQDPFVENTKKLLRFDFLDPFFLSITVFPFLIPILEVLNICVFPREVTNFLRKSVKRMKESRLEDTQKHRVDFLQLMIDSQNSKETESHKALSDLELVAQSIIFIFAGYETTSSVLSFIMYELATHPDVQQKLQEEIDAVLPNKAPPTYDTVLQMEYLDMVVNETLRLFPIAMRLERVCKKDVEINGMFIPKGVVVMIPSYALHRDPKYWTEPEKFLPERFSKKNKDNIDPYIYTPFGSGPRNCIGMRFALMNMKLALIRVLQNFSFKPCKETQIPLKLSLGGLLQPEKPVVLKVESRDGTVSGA", "assay": "Inhibition of CYP3A4 (unknown origin)", "format": "ADME"}, "Rattus norvegicus [7]": {"system": "Rattus norvegicus", "assay": "Toxicity in rat assessed as survival rate changes at 50 mg/kg, po dosed once daily for 2 weeks", "format": "organism-based", "set-up": "dose 50 mg/kg, route oral", "conditions": "in vivo, 336 h", "in_short": "as §3"}, "Rattus norvegicus [8]": {"system": "Rattus norvegicus", "assay": "Toxicity in rat assessed as induction of body weight changes at 50 mg/kg, po dosed once daily for 2 weeks", "format": "organism-based", "set-up": "dose 50 mg/kg, route oral", "conditions": "in vivo, 336 h", "in_short": "as §3"}, "Trypsin": {"target": "Trypsin (Homo sapiens, UniProt P07477+P07478+P35030)", "assay": "Inhibition of human trypsin using N-Z-D-Arg-Gly-Arg-pNA, S-2765 chromogenic substrate", "format": "protein assay", "in_short": "as §2"}, "[9]": {"assay": "AUC (0 to infinity) in Sprague-Dawley rat at 3 mg/kg, iv", "format": "ADME, organism-based", "set-up": "time infinity, dose 3 mg/kg, route intravenous", "conditions": "plasma", "in_short": "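Male Sprague-Dawley rats, 200−220 g, four per group. Vehicle was 5% DMSO + 5% Tween-80 in 90% saline. The reference drug was given in 10% DMSO + 10% Tween-80 + 80% PEG400 (40% solution in saline). Serial retrobulbar vein samples were quantified by LC-MS. Parameters came from noncompartmental analysis of mean plasma concentrations.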"}, "Cytochrome P450 2C19": {"target": "Cytochrome P450 2C19 (Homo sapiens, UniProt P33261)", "sequence (P33261 whole entry)": "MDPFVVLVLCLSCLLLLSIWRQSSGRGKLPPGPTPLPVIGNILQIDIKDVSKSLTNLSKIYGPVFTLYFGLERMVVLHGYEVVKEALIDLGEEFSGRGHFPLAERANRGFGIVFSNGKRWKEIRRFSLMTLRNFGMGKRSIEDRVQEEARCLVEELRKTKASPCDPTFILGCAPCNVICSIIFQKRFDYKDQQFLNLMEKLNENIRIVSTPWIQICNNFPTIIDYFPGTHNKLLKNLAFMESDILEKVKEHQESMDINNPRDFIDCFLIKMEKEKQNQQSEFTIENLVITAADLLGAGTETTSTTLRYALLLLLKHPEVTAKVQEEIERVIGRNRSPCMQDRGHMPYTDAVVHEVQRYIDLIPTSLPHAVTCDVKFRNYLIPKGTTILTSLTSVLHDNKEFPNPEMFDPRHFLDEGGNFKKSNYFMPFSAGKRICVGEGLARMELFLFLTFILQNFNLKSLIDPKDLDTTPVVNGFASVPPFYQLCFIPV", "assay": "Inhibition of CYP2C19 (unknown origin)", "format": "ADME"}, "Cytochrome P450 2C9": {"target": "Cytochrome P450 2C9 (Homo sapiens, UniProt P11712)", "sequence (P11712 whole entry)": "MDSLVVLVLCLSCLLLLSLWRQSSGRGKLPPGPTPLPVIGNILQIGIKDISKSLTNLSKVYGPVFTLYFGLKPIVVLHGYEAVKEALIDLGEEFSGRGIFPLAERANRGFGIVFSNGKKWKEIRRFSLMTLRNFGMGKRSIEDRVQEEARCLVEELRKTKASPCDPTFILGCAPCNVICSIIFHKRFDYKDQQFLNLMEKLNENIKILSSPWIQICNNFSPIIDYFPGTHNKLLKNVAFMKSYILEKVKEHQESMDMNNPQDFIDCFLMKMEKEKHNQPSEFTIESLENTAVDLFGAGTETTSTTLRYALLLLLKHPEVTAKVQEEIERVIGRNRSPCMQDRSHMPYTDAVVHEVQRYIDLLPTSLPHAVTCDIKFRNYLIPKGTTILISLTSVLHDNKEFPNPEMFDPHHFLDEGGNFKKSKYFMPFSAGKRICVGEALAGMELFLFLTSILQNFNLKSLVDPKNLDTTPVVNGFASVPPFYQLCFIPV", "assay": "Inhibition of CYP2C9 (unknown origin)", "format": "ADME"}},
  "data": [
    {"smiles": "O=C(NC[C@@H]1OC(=O)N2c3ccc(N4CCOCC4=O)cc3OC[C@@H]12)c1ccc(Cl)s1", "values": [
      {"measurement": "ED50", "setting": "Rattus norvegicus [1]", "value": 5.28, "unit": "mg/kg"},
      {"measurement": "Activity", "setting": "Rattus norvegicus [2]", "value": "Dose-dependent effect"},
      {"measurement": "Activity", "setting": "Salmonella typhimurium", "value": "Non-toxic"},
      {"measurement": "Activity", "setting": "Plasma", "value": 0.18, "unit": "µM"},
      {"measurement": "AUC(0-inf)", "setting": "[3]", "value": 1320, "unit": "ng·h/mL"},
      {"measurement": "IC50", "setting": "Coagulation factor VII", "value": "> 100", "unit": "µM"},
      {"measurement": "Vd", "setting": "[4]", "value": 1.7, "unit": "L/kg"},
      {"measurement": "bioavailability", "setting": "[5]", "value": 92, "unit": "%"},
      {"measurement": "Activity", "setting": "Rattus norvegicus [6]", "value": "Non-toxic"},
      {"measurement": "IC50", "setting": "Cytochrome P450 3A4", "value": 85.1, "unit": "µM"},
      {"measurement": "Activity", "setting": "Rattus norvegicus [7]", "value": "Non-toxic"},
      {"measurement": "Activity", "setting": "Rattus norvegicus [8]", "value": "Non-toxic"},
      {"measurement": "IC50", "setting": "Trypsin", "value": "> 100", "unit": "µM"},
      {"measurement": "AUC(0-inf)", "setting": "[9]", "value": 15300, "unit": "ng·h/mL"},
      {"measurement": "IC50", "setting": "Cytochrome P450 2C19", "value": "> 200", "unit": "µM"},
      {"measurement": "IC50", "setting": "Cytochrome P450 2C9", "value": 43.2, "unit": "µM"}
    ]}
  ]
}
